Results on 20 molecules are retold here after ChEMBL document CHEMBL1126621 (J Med Chem, 1993).

pIC50: −log10 of the molar value. Bridge positions count the residues as written; N and C are the ends. Square brackets hold non-standard residues; d marks the D form. Peptide text beside a SMILES is read from it. Pen = CC(C)(S)[C@H](N)C(=O)O A value given as a limit tells only on which side of the number the result lay.

In test [1] the target is Delta-type opioid receptor (Mus musculus, UniProt P32300). The test can be described thus: Inhibition of delta-selective antagonist binding to opioid receptor of mouse vas dferens. An outline of the steps:
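Mouse vas deferens at 500 mg tension in Mg-free Krebs, 37 °C, 95% O2/5% CO2. Field-stimulated with 2-ms supramaximal pulses; isometric contractions recorded. Cumulative concentration-response. At least 2 assays in duplicate.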

Test [2] concerns the target T1, Kappa-type opioid receptor (Cavia porcellus, UniProt P41144). The test can be described thus: (§1) Inhibition of [3H]U-69593 binding to kappa opioid receptor of guinea pig brain homogenate. An outline of the steps:
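Adult male Hartley guinea pig whole-brain membranes in 50 mM Tris-HCl pH 7.4, preincubated 25 °C 30 min to strip endogenous peptides. Assay buffer: Tris with BSA, bestatin, bacitracin, captopril, PMSF. Ten concentrations over 800-fold range, duplicate tubes. 10 μM naltrexone defined nonspecific binding. 25 °C for 3 h, then PEI-treated GF/B filtration and scintillation counting. One/two-site nonlinear regression or logistic fit. ≥3 independent runs, mean ± SEM.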

The target of a further test is Mu-type opioid receptor (Cavia porcellus, UniProt P97266). The experiment in a line: Inhibition of [3H]PL-17 binding to mu opioid receptor of guinea pig brain homogenate.
Test [3] addresses T1, Kappa-type opioid receptor. The description is as §1. An outline of the steps:
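Adult male Hartley guinea pig whole-brain membranes in 50 mM Tris-HCl pH 7.4, preincubated 25 °C 30 min to strip endogenous peptides. Assay buffer: Tris with BSA, bestatin, bacitracin, captopril, PMSF. Radioligand: [3H]DPDPE 1.0 nM (δ) or [3H]U-69,593 0.75 nM (κ). Ten concentrations over 800-fold range, duplicate tubes. 10 μM naltrexone defined nonspecific binding. 25 °C for 3 h, then PEI-treated GF/B filtration and scintillation counting. One/two-site nonlinear regression or logistic fit. ≥3 independent runs, mean ± SEM.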
The source holds these as a separate data set.

Test [4] is described as follows: Relative affinity for delta and kappa opioid receptors of guinea pig brain homogenate. As to conditions: Cavia porcellus.

Chain of Mu-type opioid receptor (P97266 whole entry): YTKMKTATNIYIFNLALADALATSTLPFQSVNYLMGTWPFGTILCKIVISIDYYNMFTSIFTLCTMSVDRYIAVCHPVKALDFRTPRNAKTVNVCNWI
Chain of Delta-type opioid receptor (P32300 whole entry): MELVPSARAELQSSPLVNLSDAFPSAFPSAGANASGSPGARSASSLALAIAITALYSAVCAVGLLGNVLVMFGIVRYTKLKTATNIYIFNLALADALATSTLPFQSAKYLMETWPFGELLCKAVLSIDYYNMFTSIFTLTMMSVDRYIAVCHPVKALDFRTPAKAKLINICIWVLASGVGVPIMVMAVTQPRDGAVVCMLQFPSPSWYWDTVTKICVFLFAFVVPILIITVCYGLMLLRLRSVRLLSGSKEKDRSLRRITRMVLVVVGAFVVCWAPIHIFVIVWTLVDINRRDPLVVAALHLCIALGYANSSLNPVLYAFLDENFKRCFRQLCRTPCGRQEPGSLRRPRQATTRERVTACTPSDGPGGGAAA
T1 sequence (P41144 whole entry): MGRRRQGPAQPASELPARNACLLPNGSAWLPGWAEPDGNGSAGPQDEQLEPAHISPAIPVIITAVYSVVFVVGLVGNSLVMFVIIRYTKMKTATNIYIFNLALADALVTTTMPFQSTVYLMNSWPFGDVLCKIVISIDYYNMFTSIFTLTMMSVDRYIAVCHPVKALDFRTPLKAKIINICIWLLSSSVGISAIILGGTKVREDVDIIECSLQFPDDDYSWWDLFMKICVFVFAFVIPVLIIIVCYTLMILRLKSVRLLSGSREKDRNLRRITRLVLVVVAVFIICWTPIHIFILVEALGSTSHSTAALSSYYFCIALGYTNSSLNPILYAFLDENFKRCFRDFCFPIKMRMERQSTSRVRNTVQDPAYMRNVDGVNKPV

In the case of `CC[C@H](C)[C@@H]1NC(=O)[C@H](CCCN=C(N)N)NC(=O)[C@H](CCCN=C(N)N)NC(=O)[C@@H](NC(=O)[C@H](Cc2ccccc2)NC(=O)CNC(=O)CNC(=O)[C@@H](N)Cc2ccc(O)cc2)CSSC[C@@H](C(=O)N2CCC[C@H]2C(=O)N[C@@H](CCCCN)C(N)=O)NC1=O` (H-YGGFCRRICPK-NH2; disulfide 5-9), the negative logarithm of the IC50 (pIC50) in test [1] was under 5.52; in test [2], 9.06; on Mu-type opioid receptor, 8.19.

For the molecule `CC[C@H](C)[C@@H]1NC(=O)[C@H](CCCN=C(N)N)NC(=O)[C@H](CCCN=C(N)N)NC(=O)[C@@H](NC(=O)[C@H](Cc2ccccc2)NC(=O)CNC(=O)CNC(=O)[C@@H](N)Cc2ccc(O)cc2)CSSC[C@@H](C(=O)N[C@@H](CCCN=C(N)N)C(=O)N[C@@H](CCCCN)C(N)=O)NC1=O` (H-YGGFCRRICRK-NH2; disulfide 5-9), the pIC50 in test [1] is 5.20; on Mu-type opioid receptor, 8.24; in test [3], 9.38.

In the case of `CC[C@H](C)[C@H]1NC(=O)[C@H](CCCN=C(N)N)NC(=O)[C@@H](CCCN=C(N)N)NC(=O)[C@H](NC(=O)[C@H](Cc2ccccc2)NC(=O)CNC(=O)[C@@H](C)NC(=O)[C@@H](N)Cc2ccc(O)cc2)CSSC[C@H](C(=O)O)NC(=O)[C@H]2CCCN2C(=O)[C@H](CCCN=C(N)N)NC1=O`, in test [4], the Selectivity amounted to 1.3.

For the molecule `CC[C@H](C)[C@H]1NC(=O)[C@H](CCCN=C(N)N)NC(=O)[C@@H](NC(=O)[C@H](CC(C)C)NC(=O)[C@H](Cc2ccccc2)NC(=O)CNC(=O)CNC(=O)[C@@H](N)Cc2ccc(O)cc2)CSSC[C@@H](C(=O)N[C@@H](CCCCN)C(=O)O)NC(=O)[C@H](CCCN=C(N)N)NC1=O`, the Selectivity in test [4] came out at 10.

Molecule `CC(C)C[C@H](NC(=O)[C@H](Cc1ccccc1)NC(=O)CNC(=O)CNC(=O)[C@@H](N)Cc1ccc(O)cc1)C(=O)N[C@@H](CCCN=C(N)N)C(=O)N[C@@H](CCCN=C(N)N)C(=O)N[C@@H]1CSSC[C@@H](C(=O)N[C@@H](CCCCN)C(=O)O)NC(=O)[C@@H](CCCCN)NC(=O)[C@@H]2CCCN2C(=O)[C@@H](CCCN=C(N)N)NC1=O` came in with a Selectivity in test [4] of 56.

In turn, `CC(C)C[C@H](NC(=O)[C@H](Cc1ccccc1)NC(=O)CNC(=O)CNC(=O)[C@@H](N)Cc1ccc(O)cc1)C(=O)N[C@@H](CCCN=C(N)N)C(=O)N[C@@H](CCCN=C(N)N)C(=O)N[C@H]1CSSC[C@H](C(=O)O)NC(=O)[C@@H](CC(C)C)NC(=O)[C@H](CCCCN)NC(=O)[C@H]2CCCN2C(=O)[C@H](CCCN=C(N)N)NC1=O` registered a Selectivity in test [4] of 55.

Molecule `CC[C@H](C)[C@@H]1NC(=O)[C@@H](CCCN=C(N)N)NC(=O)[C@H](CCCN=C(N)N)NC(=O)[C@H](NC(=O)[C@H](Cc2ccccc2)NC(=O)CNC(=O)CNC(=O)[C@@H](N)Cc2ccc(O)cc2)CSSC[C@H](C(=O)N[C@@H](CCCCN)C(=O)O)NC(=O)[C@@H](CCCN=C(N)N)NC1=O` came in with a Selectivity in test [4] of 139.

In test [4], `CC[C@H](C)[C@H]1NC(=O)[C@H](CCCN=C(N)N)NC(=O)[C@@H](CCCN=C(N)N)NC(=O)[C@H](NC(=O)[C@H](Cc2ccccc2)NC(=O)CNC(=O)CNC(=O)[C@@H](N)Cc2ccc(O)cc2)CSSC[C@H](C(=O)N[C@H](CCCN=C(N)N)C(=O)N[C@H](CCCCN)C(=O)O)NC1=O` gave a Selectivity of 43.

The molecule `CC[C@H](C)[C@H]1NC(=O)[C@H](CCCN=C(N)N)NC(=O)[C@@H](CCCN=C(N)N)NC(=O)[C@H](NC(=O)[C@H](Cc2ccccc2)NC(=O)CNC(=O)CNC(=O)[C@@H](N)Cc2ccccc2)CSSC[C@H](C(=O)O)NC(=O)[C@H]2CCCN2C(=O)[C@H](CCCN=C(N)N)NC1=O` had a Selectivity in test [4] of 26.

Turning to `CC[C@H](C)[C@@H]1NC(=O)[C@H](CCCNC(=N)N)NC(=O)[C@@H](NC(=O)[C@H](CC(C)C)NC(=O)[C@H](Cc2ccccc2)NC(=O)CNC(=O)CNC(=O)[C@@H](N)Cc2ccc(O)cc2)CSSC[C@@H](C(=O)N[C@@H](CCCCN)C(N)=O)NC(=O)[C@H](CCCNC(=N)N)NC1=O` (H-YGGFLCRIRCK-NH2; disulfide 6-10), the results for the pIC50 (in test [1]; in test [2]; at Mu-type opioid receptor) were 7.03, 10.33 and 10.04, respectively.

On to `CC(C)C[C@H](NC(=O)[C@H](Cc1ccccc1)NC(=O)CNC(=O)CNC(=O)[C@@H](N)Cc1ccc(O)cc1)C(=O)N[C@@H](CCCNC(=N)N)C(=O)N[C@@H](CCCNC(=N)N)C(=O)N[C@@H]1CSSC[C@H](C(=O)N[C@@H](CCCCN)C(N)=O)NC(=O)[C@H](CCCCN)NC(=O)[C@@H]2CCCN2C(=O)[C@H](CCCNC(=N)N)NC1=O`, for which the negative logarithm of the IC50 (pIC50) in test [1] was 7.60; in test [2], 9.94; at Mu-type opioid receptor it was 9.17.

As to `CC[C@H](C)[C@@H]1NC(=O)[C@H](CCCN=C(N)N)NC(=O)[C@H](CCCN=C(N)N)NC(=O)[C@@H](NC(=O)[C@H](Cc2ccccc2)NC(=O)CNC(=O)CNC(=O)[C@@H](N)Cc2ccc(O)cc2)C(C)(C)SSC[C@@H](C(N)=O)NC(=O)[C@@H]2CCCN2C(=O)[C@H](CCCN=C(N)N)NC1=O` (H-YGGF[Pen]RRIRPC-NH2; disulfide 5-11), the pIC50 in test [1] was under 5.22; in test [2], 9.28; at Mu-type opioid receptor, 8.90.

Turning to `CC[C@H](C)[C@@H]1NC(=O)[C@H](CCCNC(=N)N)NC(=O)[C@H](CCCNC(=N)N)NC(=O)[C@@H](NC(=O)[C@H](Cc2ccccc2)NC(=O)CNC(=O)CNC(=O)[C@@H](N)Cc2ccccc2)CSSC[C@@H](C(N)=O)NC(=O)[C@@H]2CCCN2C(=O)[C@H](CCCNC(=N)N)NC1=O` (H-FGGFCRRIRPC-NH2; disulfide 5-11), the pIC50 in test [1] was under 5.52; in test [2], 7.82; on Mu-type opioid receptor, 7.21.

As for `CC[C@H](C)[C@@H]1NC(=O)[C@H](CCCN=C(N)N)NC(=O)[C@H](CCCN=C(N)N)NC(=O)[C@@H](NC(=O)[C@H](Cc2ccccc2)NC(=O)CNC(=O)CNC(=O)[C@@H](N)Cc2ccc(O)cc2)CSSC[C@@H](C(=O)N[C@@H](CCCCN)C(N)=O)NC(=O)[C@H](CCCN=C(N)N)NC1=O` (H-YGGFCRRIRCK-NH2; disulfide 5-10), the pIC50 in test [1] was under 5.52; in test [2], 9.23; at Mu-type opioid receptor it was 8.37.

`CC[C@H](C)[C@H]1NC(=O)[C@H](CCCN=C(N)N)NC(=O)[C@@H](CCCN=C(N)N)NC(=O)[C@H](NC(=O)[C@H](Cc2ccccc2)NC(=O)CNC(=O)CNC(=O)[C@@H](N)Cc2ccc(O)cc2)CSSC[C@H](C(=O)N2CCC[C@@H]2C(=O)N[C@H](CCCCN)C(=O)O)NC1=O` returned a Selectivity in test [4] of 36.

Consider `CC[C@H](C)[C@H]1NC(=O)[C@H](CCCN=C(N)N)NC(=O)[C@@H](CCCN=C(N)N)NC(=O)[C@H](NC(=O)[C@H](Cc2ccccc2)NC(=O)CNC(=O)CNC(=O)[C@@H](N)Cc2ccc(O)cc2)C(C)(C)SSC[C@H](C(=O)O)NC(=O)[C@H]2CCCN2C(=O)[C@H](CCCN=C(N)N)NC1=O`, for which the Selectivity in test [4] was found to be 165.

With `CC(C)C[C@H](NC(=O)[C@H](Cc1ccccc1)NC(=O)CNC(=O)CNC(=O)[C@@H](N)Cc1ccc(O)cc1)C(=O)N[C@@H](CCCN=C(N)N)C(=O)N[C@@H](CCCN=C(N)N)C(=O)N[C@H]1CSSC[C@H](C(N)=O)NC(=O)[C@H](CC(C)C)NC(=O)[C@H](CCCCN)NC(=O)[C@@H]2CCCN2C(=O)[C@H](CCCN=C(N)N)NC1=O`, the pIC50 in test [1] was 8.04; in test [2] it was 10.46; on Mu-type opioid receptor it was 9.42.

On to `CC[C@H](C)[C@H]1NC(=O)[C@H](CCCN=C(N)N)NC(=O)[C@@H](CCCN=C(N)N)NC(=O)[C@H](NC(=O)[C@H](Cc2ccccc2)NC(=O)CNC(=O)CNC(=O)[C@@H](N)Cc2ccc(O)cc2)CSSC[C@H](C(=O)O)NC(=O)[C@@H](CC(C)C)NC(=O)[C@H](CCCCN)NC(=O)C2CCCN2C(=O)[C@H](CCCN=C(N)N)NC1=O` (stereo in doubt), for which the Selectivity in test [4] stood at 46.

Turning to `CC[C@H](C)[C@@H]1NC(=O)[C@H](CCCN=C(N)N)NC(=O)[C@H](CCCN=C(N)N)NC(=O)[C@@H](NC(=O)[C@H](Cc2ccccc2)NC(=O)CNC(=O)[C@@H](C)NC(=O)[C@@H](N)Cc2ccc(O)cc2)CSSC[C@@H](C(N)=O)NC(=O)[C@@H]2CCCN2C(=O)[C@H](CCCN=C(N)N)NC1=O`, the pIC50 was under 5.22 in test [1], 7.09 in test [2] and 8.01 on Mu-type opioid receptor.

For `CC[C@H](C)[C@@H]1NC(=O)[C@H](CCCNC(=N)N)NC(=O)[C@H](CCCNC(=N)N)NC(=O)[C@@H](NC(=O)[C@H](Cc2ccccc2)NC(=O)CNC(=O)CNC(=O)[C@@H](N)Cc2ccc(O)cc2)CSSC[C@@H](C(N)=O)NC(=O)[C@H](CC(C)C)NC(=O)[C@H](CCCCN)NC(=O)[C@H]2CCCN2C(=O)[C@H](CCCNC(=N)N)NC1=O`, the pIC50 in test [1] was 5.39; in test [2], 9.68; at Mu-type opioid receptor, 8.61.
